Sampled rows, rich in hits. Any-hit rate of the full collection: about 3%.
HTR1E antagonist: 5-HT1E receptor antagonists, primary screen, cell-based, HTS; 5-hydroxytryptamine receptor 1E (Homo sapiens), P28566; CHO 5-HT1E Ga15 NFAT-bla reporter, FRET, antagonist; inhibition, % at 6 µM; actives 0.99% (n = 65,000);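 active = inhibition above a set limit, the mean inhibition across every tested compound plus 3 SD, cut at about 29% in these data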;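 also: signal is the 460 over 535 nm emission ratio of beta-lactamase substrate; 0% = agonist plus DMSO wells and 100% = wells without agonist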
HTR1E agonist: 5-HT1E receptor agonists, primary screen, cell-based, HTS; CHO 5-HT1E Ga15 NFAT-bla reporter, FRET; 0% DMSO wells, 100% control agonist wells; activation, % at 6 µM; actives 0.69% (n = 65,000); AID 574, 2007;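 active = activation above a set limit, the screen-wide mean activation plus 3 SD, cut at about 8.5% in these data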;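 also: 100% = positive control agonist at 1 µM giving full maximal response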
S1P3 ag: human S1P3 receptor agonists, primary screen, cell-based, primary and confirmation, NFAT-BLA reporter; Sphingosine 1-phosphate receptor 3 (Homo sapiens), Q99500; S1P3 NFAT-BLA reporter cells, agonism, FRET ratio; relative to 1 µM S1P, basal subtracted; activation, % at 4.5 µM; actives 0.1% (n = 60,000); AID 373, 2006;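 active = activation above the screen-wide mean plus 3 SD, cut at about 4.5% in these data, passing the limit was not always enough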
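Assay system: stable CHO line with human S1P3, Gα16, NFAT-BLA reporter; Detection: FRET β-lactamase substrate fluorescence, excitation 405 nm, 460/535 nm emission ratio, background-subtracted; Read-out: percent activation versus median 1 µM S1P response, basal-subtracted, per plate; Incubation: cells plated overnight, compound 4 h 37 °C, substrate 2 h RT.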
S1P1 ag-PAM: S1P1 agonists and agonism potentiators, primary screen, cell-based, primary and confirmation screens, CRE-bla reporter | Sphingosine 1-phosphate receptor 1 (Homo sapiens), P21453 | S1P1 CRE-bla cells, forskolin, beta-lactamase FRET, potentiator mode; S1P1 agonist co-added at EC20, 2 nM; 100% = saturating reference agonist, 0% = basal | activation, % at 9.5 µM | actives 0.57% (n = 56,000);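 active = activation above a cutoff set at the mean activation of all tested compounds plus 3 SD, cut at about 54% in these data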;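 also: forskolin at 4 µM as EC80 and the EC20 agonist is SEW2871; 100% = SEW2871 at its EC100 plus forskolin at EC80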
Target sequence (P21453 whole entry, looked up): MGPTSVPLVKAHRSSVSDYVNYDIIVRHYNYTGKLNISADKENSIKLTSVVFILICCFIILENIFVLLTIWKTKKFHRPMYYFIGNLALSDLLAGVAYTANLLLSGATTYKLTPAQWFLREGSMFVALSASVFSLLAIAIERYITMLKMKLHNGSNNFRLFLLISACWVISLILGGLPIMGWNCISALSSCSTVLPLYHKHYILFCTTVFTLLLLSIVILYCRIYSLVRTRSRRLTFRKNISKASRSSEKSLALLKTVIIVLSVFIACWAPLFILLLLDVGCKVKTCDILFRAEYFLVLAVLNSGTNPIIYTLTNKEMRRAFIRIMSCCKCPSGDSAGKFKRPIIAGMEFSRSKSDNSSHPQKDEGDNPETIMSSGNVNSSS
5-HT1A blocker: human 5-HT1a receptor antagonists, primary screen, cell-based, CHO, Ga15 NFAT-bla reporter; AID 612, 2007; inhibition, % at 10 µM; CHO 5-HT1a Ga15 NFAT-bla reporter, antagonist mode; actives 0.68% (n = 62,000); 5-hydroxytryptamine receptor 1A (Homo sapiens), P08908;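 active = inhibition above the mean of all tested compounds plus 3 SD, cut at about 43% in these data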;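 also: receptor stimulated by 5-CT agonist at 100 nM near EC80; beta-lactamase reporter measured by ratiometric fluorescence of a cleavable substrate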
HTR1A agonist: human 5-HT1a receptor agonists, primary screen, cell-based, CHO, Ga15 NFAT-bla reporter; AID 567, 2006; activation, % at 10 µM; CHO 5-HT1a Ga15 NFAT-bla reporter, FRET ratio; 0% basal, 100% maximal reference agonist; actives 0.56% (n = 65,000);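 active = activation above the screen-wide mean activation plus 3 SD, cut at about 19% in these data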;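 also: 0% = DMSO wells and 100% = 5-CT at EC100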
Active calls of the source: *.

COc1ccc(-c2cn3c(C)c(C(=O)N4CCCc5ccccc54)sc3n2)cc1 was read as HTR1E antagonist 21.4, HTR1E agonist 1.3, S1P3 ag -2.4, S1P1 ag-PAM 70.5*, 5-HT1A blocker 4.4 and HTR1A agonist 0.4.
For CC1CCN(C2CC(=O)N(c3ccc(Br)cc3Br)C2=O)CC1 (centres undefined) the results were HTR1E antagonist -4.6, HTR1E agonist 0.7, 5-HT1A blocker 16.3 and HTR1A agonist -1.1.
Screening COc1ccc2cc3cc(C(=O)NCCN4CCN(c5ccccc5F)CC4)oc3nc2c1 returned HTR1E antagonist 2.7, HTR1E agonist 16.7*, S1P3 ag -1.7, S1P1 ag-PAM 9.8, 5-HT1A blocker 70.8* and HTR1A agonist 5.4.
For N#Cc1ccc2ccn(CC(=O)NC3CCCCC3)c2c1 the results were HTR1E antagonist 1.4, HTR1E agonist 0.1, S1P3 ag 1.7, S1P1 ag-PAM 16.4, 5-HT1A blocker 16.3 and HTR1A agonist -2.5.
Screening CC(CN1CCCCC1)OC(=O)c1ccc(Cl)cc1Cl (centres undefined) returned HTR1E antagonist -1.3, HTR1E agonist 0.9, S1P3 ag -1.4, S1P1 ag-PAM 18.1, 5-HT1A blocker -122.1 and HTR1A agonist -5.1.
For COc1ccc(NC(=O)c2cc(-c3cccs3)on2)cc1OC the results were HTR1E antagonist -4.7, HTR1E agonist 0.1, S1P3 ag 0.1, S1P1 ag-PAM 56.4*, 5-HT1A blocker -3.7 and HTR1A agonist -1.8.
Screening CCOc1ccc(-c2nnc(-c3cccs3)o2)cc1OCC returned HTR1E antagonist -7.5, HTR1E agonist 0.5, S1P3 ag 0.1, S1P1 ag-PAM 103.5*, 5-HT1A blocker -4.6 and HTR1A agonist 1.1.
For COc1cc(Cn2c(N)c(C#N)c3nc4ccccc4nc32)cc(OC)c1 the results were HTR1E antagonist 13.8, HTR1E agonist 6.0, S1P3 ag 4.9, S1P1 ag-PAM -58.9, 5-HT1A blocker 25.4 and HTR1A agonist 21.4*.
Screening Cc1cc(C(=O)N2CCN(C(c3ccccc3)c3ccccc3)CC2)no1 returned HTR1E antagonist -2.1, HTR1E agonist -0.8, S1P3 ag 4.7, S1P1 ag-PAM 69.4*, 5-HT1A blocker -3.8 and HTR1A agonist 0.7.
For Cc1nc(N2CCN(C)CC2)c2c(C)c(C(=O)Nc3ccc(F)cc3)sc2n1 the results were HTR1E antagonist -8.5, HTR1E agonist 20.3*, 5-HT1A blocker -7.9 and HTR1A agonist 0.5.
`CCOc1ccc(-c2[nH]ncc2-c2ccc(OC)c(OC)c2)c(O)c1` gave HTR1E antagonist 27.2, HTR1E agonist 0.1, S1P3 ag -1.2, S1P1 ag-PAM -25.6, 5-HT1A blocker 18.2 and HTR1A agonist 0.0.
CC(=O)N1CCc2ccc(C(=O)CN3CCN(c4cccc(C)c4C)CC3)cc21 was read as HTR1E antagonist 0.1, HTR1E agonist 45.7*, S1P3 ag 1.7, S1P1 ag-PAM 1.8, 5-HT1A blocker -1.2 and HTR1A agonist 9.8.
For COCC(C)NC(=O)CCS(=O)(=O)c1nc(-c2ccc(OC)cc2)cc(C(F)(F)F)n1 (centres undefined) the results were HTR1E antagonist 8.2, HTR1E agonist 0.1, S1P3 ag -1.0, S1P1 ag-PAM 16.2, 5-HT1A blocker 38.9 and HTR1A agonist 4.3.
`CCOc1ccc(-c2noc(-c3cccnc3)n2)cc1OC` gave HTR1E antagonist 3.4, HTR1E agonist 0.9, S1P3 ag -0.9, S1P1 ag-PAM 114.0*, 5-HT1A blocker -9.1 and HTR1A agonist -2.8.
COC(=O)C1=C(C)NC2=C(C(=O)CCC2)C1c1ccccn1 (centres undefined) was read as HTR1E antagonist 12.0, HTR1E agonist 1.2, S1P3 ag -1.1, S1P1 ag-PAM -13.3, 5-HT1A blocker 1.6 and HTR1A agonist -1.7.
Screening CCOC(=O)C1CCN(C(=O)c2cc3c(-c4ccc(OC)c(OC)c4)nn(C)c3s2)CC1 returned HTR1E antagonist 35.5*, HTR1E agonist 0.3, S1P3 ag 0.0, S1P1 ag-PAM -56.5, 5-HT1A blocker 4.3 and HTR1A agonist -1.3.
`O=C(Nc1nc2c(s1)CCCC2)c1cc2n(n1)C(C(F)(F)F)CC(C1CC1)N2` (centres undefined) gave HTR1E antagonist 7.5, HTR1E agonist 0.5, S1P3 ag -0.3, S1P1 ag-PAM 106.8*, 5-HT1A blocker -1.4 and HTR1A agonist -0.8.
`COc1cccc(C2=CC(c3ccc(C)cc3)n3ncnc3N2)c1` (centres undefined) gave HTR1E antagonist 29.3*, HTR1E agonist -0.4, S1P3 ag -1.2, S1P1 ag-PAM 3.7, 5-HT1A blocker 29.0 and HTR1A agonist -0.1.
Screening CCC(=O)Nc1cc(C)c(NC(=O)c2ccco2)cn1 returned HTR1E antagonist 1.4, HTR1E agonist -0.4, 5-HT1A blocker 2.8 and HTR1A agonist 1.5.
For COc1ccc(-c2[nH]ncc2-c2ccc3c(c2)OCCO3)c(O)c1 the results were HTR1E antagonist 16.1, HTR1E agonist -0.3, S1P3 ag -1.1, S1P1 ag-PAM 91.2*, 5-HT1A blocker 44.4* and HTR1A agonist -3.0.
`CCc1cc(-c2[nH]ncc2-c2ccc3c(c2)OCO3)c(O)cc1O` gave HTR1E antagonist 15.3, HTR1E agonist -0.4, S1P3 ag -1.0, S1P1 ag-PAM 69.2*, 5-HT1A blocker 33.0 and HTR1A agonist -4.0.
`O=C(Nc1nccs1)c1ccc(S(=O)(=O)NCC2CCCCC2)cc1` gave HTR1E antagonist 8.3, HTR1E agonist -0.5, S1P3 ag -1.0, S1P1 ag-PAM 53.0*, 5-HT1A blocker -5.3 and HTR1A agonist -1.0.
For CN(C)CCCN1c2ccccc2CCc2ccc(Cl)cc21 the results were HTR1E antagonist 5.4, HTR1E agonist 10.3*, S1P3 ag 8.5, S1P1 ag-PAM -15.8 and HTR1A agonist -1.1.
N#Cc1c(-c2ccco2)cc(-c2ccccn2)nc1N was read as HTR1E antagonist -2.3, HTR1E agonist 0.0, S1P3 ag -0.1, S1P1 ag-PAM -52.1, 5-HT1A blocker 2.8 and HTR1A agonist 1.9.
`CSc1cccc(NC(=O)COc2ccccc2)c1` gave HTR1E antagonist -2.0, HTR1E agonist 0.3, S1P3 ag 0.3, 5-HT1A blocker -11.0 and HTR1A agonist -2.4.
